Our source for the K, Relative rate and Total release values is ChEMBL document CHEMBL1122159, “Effects of certain hallucinogenic amphetamine analogues on the release of [3H]serotonin from rat brain synaptosomes” (J Med Chem, 1982).

Holding throughout (format): functional
The species entered for assay [1] is Rattus norvegicus. The experiment in a line: Ability to induce [3H]5-HT release from prelabeled rat whole brain synaptosome preparations at 10e-6 M concentration. Put shortly:
(§1)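 Rat whole brain homogenised in ice-cold 0.32 M sucrose. Synaptosomes were isolated on a 1.2/0.8 M sucrose step gradient, preincubated 5 min at 37 °C in oxygenated Krebs-Henseleit, then loaded 5 min with [3H]5-HT (10^-7 M). Filter-retained synaptosomes were washed and superfused at 0.5 mL/min. 1-min fractions were counted for 5 min before and 10 min after drug addition. Efflux rate constant K taken from semilog plots; means of 3-4 experiments.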

The species named for assay [2] is Rattus norvegicus. The experiment in a line: Ability to induce [3H]5-HT release from prelabeled rat whole brain synaptosome preparations at 10e-7 M concentration. Put shortly:
as §1

The species entered for assay [3] is Rattus norvegicus. Briefly: Ability to induce [3H]-5-HT release from prelabeled rat whole brain synaptosome preparations at 10e-5 M concentration. Put shortly: as §1
The species entered for assay [4] is Rattus norvegicus. Briefly: Ability to induce [3H]5-HT release from prelabeled rat whole brain synaptosome preparations; Relative rate of release to that of control was determined. The method in brief: as §1
Assay [5] is filed under the species Rattus norvegicus. Briefly: Ability to induce [3H]-5-HT release from prelabeled rat whole brain synaptosome preparations and the activity was determined as percent of total released.
The species entered for assay [6] is Rattus norvegicus. Briefly: Ability to induce [3H]5-HT release from prelabeled rat whole brain synaptosome preparations and the K value was determined. The method in brief: as §1
For assay [7], the species on record is Rattus norvegicus. Briefly: Ability to induce [3H]5-HT release from prelabeled rat whole brain synaptosome preparations and the K value was determined at 10e-5 M. The method in brief:
as §1

The structures appear in SMILES notation.

Consider `CN[C@@H](C)Cc1ccc2c(c1)OCO2`, for which the K in the assay filed under Rattus norvegicus [1] was determined as 2.84e+06 min⁻¹; in the assay filed under Rattus norvegicus [2], 1.68e+06 min⁻¹; in the assay listed under Rattus norvegicus [3], 2.62e+06 min⁻¹.
The compound `COc1ccc(CC(C)(C)N)cc1` registered a Relative rate in the assay filed under Rattus norvegicus [4] of 1.06. Further, in the assay listed under Rattus norvegicus [5], the Total release came to 45%.
As for `CNC(C)(C)Cc1ccc2c(c1)OCO2`, the K in the assay listed under Rattus norvegicus [6] came to 169 min⁻¹. The same compound gave a Relative rate in the assay listed under Rattus norvegicus [4] of 1.06. In addition, the Total release in the assay filed under Rattus norvegicus [5] came to 44.3%.
Regarding `COc1ccc(C[C@@H](C)N)cc1`, the K was determined as 2.28e+06 min⁻¹ in the assay listed under Rattus norvegicus [1], 1.39e+06 min⁻¹ in the assay filed under Rattus norvegicus [2] and 3.07e+06 min⁻¹ in the assay listed under Rattus norvegicus [3].
In the case of `C[C@H](N)Cc1ccc2c(c1)OCO2`, the K in the assay listed under Rattus norvegicus [1] turned out to be 2.42e+06 min⁻¹; in the assay listed under Rattus norvegicus [2] it was 1.78e+06 min⁻¹; in the assay filed under Rattus norvegicus [3], 3.07e+06 min⁻¹.
`CN[C@H](C)Cc1ccc2c(c1)OCO2`: the K in the assay listed under Rattus norvegicus [1] is 1.73e+06 min⁻¹; in the assay listed under Rattus norvegicus [2], 1.49e+06 min⁻¹; in the assay filed under Rattus norvegicus [3], 2.74e+06 min⁻¹.
On the same counts, the results for `C[C@@H](N)Cc1ccc2c(c1)OCO2` are 2.02e+06 min⁻¹, 2.14e+06 min⁻¹ and 3.21e+06 min⁻¹.
`COc1ccc(CC(C)N)cc1` (single isomer, unassigned): the K in the assay listed under Rattus norvegicus [6] is 280 10e4min-1; in the assay listed under Rattus norvegicus [1], 2.55e+06 min⁻¹; in the assay filed under Rattus norvegicus [7], 2.3e+06 min⁻¹; in the assay listed under Rattus norvegicus [2], 1.34e+06 min⁻¹. Besides, in the assay filed under Rattus norvegicus [4], the Relative rate amounted to 1.76. For the same compound, the Total release in the assay listed under Rattus norvegicus [5] amounted to 57.8%.
In the assay filed under Rattus norvegicus [6], `CC(C)(N)Cc1ccc2c(c1)OCO2` returned a K of 175 min⁻¹. In addition, in the assay filed under Rattus norvegicus [4], the Relative rate turned out to be 1.09. In addition, the Total release in the assay listed under Rattus norvegicus [5] is 45.2%.
